Reference: ChEMBL document CHEMBL2086328, “¹⁸F-labeled 2-phenylquinoxaline derivatives as potential positron emission tomography probes for in vivo imaging of β-amyloid plaques” (Eur J Med Chem, 2012)

How the values were obtained:
Brain [1] = assay: Biodistribution in ICR mouse brain at 370 kBq, iv after 60 mins by gamma counting; assay type: ADME, organism-based; settings: in vivo, 1 h
Method in brief: (§1)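 Male ICR mice (five weeks, 20–22 g), tail-vein injection of 18F tracer in 0.1 mL saline with 10% EtOH. Killed by decapitation at set times, n = 5 per time point. Organs removed, weighed and gamma-counted; %ID/g wet tissue from comparison with diluted aliquots of injected dose; mean ± SD.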

Spleen [2] = assay: Biodistribution in ICR mouse spleen at 370 kBq, iv after 10 mins by gamma counting; assay type: ADME, organism-based; settings: in vivo; method in brief: as §1
Brain [3] = assay: Biodistribution in ICR mouse brain at 370 kBq, iv after 30 mins by gamma counting; assay type: ADME, organism-based; settings: in vivo, 0.5 h; method in brief: as §1
Stomach [4] = assay: Biodistribution in ICR mouse stomach at 370 kBq, iv after 30 mins by gamma counting; assay type: ADME, organism-based; settings: in vivo, 0.5 h; method in brief: as §1
Liver [5] = assay: Biodistribution in ICR mouse liver at 370 kBq, iv after 2 mins by gamma counting; assay type: ADME, organism-based; settings: in vivo; method in brief: as §1
Stomach [6] = assay: Biodistribution in ICR mouse stomach at 370 kBq, iv after 2 mins by gamma counting; assay type: ADME, organism-based; settings: in vivo; method in brief: as §1
Intestine [7] = assay: Biodistribution in ICR mouse intestine at 370 kBq, iv after 2 mins by gamma counting; assay type: ADME, organism-based; settings: in vivo; method in brief: as §1
Heart [8] = assay: Biodistribution in ICR mouse heart at 370 kBq, iv after 2 mins by gamma counting; assay type: ADME, organism-based; settings: in vivo; method in brief: as §1
Heart [9] = assay: Biodistribution in ICR mouse heart at 370 kBq, iv after 30 mins by gamma counting; assay type: ADME, organism-based; settings: in vivo, 0.5 h; method in brief: as §1
Kidney [10] = assay: Biodistribution in ICR mouse kidney at 370 kBq, iv after 10 mins by gamma counting; assay type: ADME, organism-based; settings: in vivo; method in brief: as §1
Blood [11] = assay: Biodistribution in ICR mouse blood at 370 kBq, iv after 10 mins by gamma counting; assay type: ADME, organism-based; settings: in vivo; method in brief: as §1
Stomach [12] = assay: Biodistribution in ICR mouse stomach at 370 kBq, iv after 60 mins by gamma counting; assay type: ADME, organism-based; settings: in vivo, 1 h; method in brief: as §1
Blood [13] = assay: Biodistribution in ICR mouse blood at 370 kBq, iv after 60 mins by gamma counting; assay type: ADME, organism-based; settings: in vivo, 1 h; method in brief: as §1
Intestine [14] = assay: Biodistribution in ICR mouse intestine at 370 kBq, iv after 30 mins by gamma counting; assay type: ADME, organism-based; settings: in vivo, 0.5 h; method in brief: as §1
Brain [15] = assay: Biodistribution in ICR mouse brain at 370 kBq, iv after 10 mins by gamma counting; assay type: ADME, organism-based; settings: in vivo; method in brief: as §1
Brain [16] = assay: Ratio of drug level in ICR mouse brain after 2 mins to ICR mouse brain after 60 mins at 370 kBq, iv; assay type: ADME, organism-based; settings: in vivo
Method in brief: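 Same intravenous study in ICR mice (370 kBq 18F tracer in saline/10% EtOH, n = 5 per time point). Ratio is brain %ID/g at 2 min divided by brain %ID/g at 60 min post-injection.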

Spleen [17] = assay: Biodistribution in ICR mouse spleen at 370 kBq, iv after 2 mins by gamma counting; assay type: ADME, organism-based; settings: in vivo; method in brief: as §1
Kidney [18] = assay: Biodistribution in ICR mouse kidney at 370 kBq, iv after 2 mins by gamma counting; assay type: ADME, organism-based; settings: in vivo; method in brief: as §1
Liver [19] = assay: Biodistribution in ICR mouse liver at 370 kBq, iv after 10 mins by gamma counting; assay type: ADME, organism-based; settings: in vivo; method in brief: as §1
Lung [20] = assay: Biodistribution in ICR mouse lung at 370 kBq, iv after 60 mins by gamma counting; assay type: ADME, organism-based; settings: in vivo, 1 h; method in brief: as §1
Intestine [21] = assay: Biodistribution in ICR mouse intestine at 370 kBq, iv after 60 mins by gamma counting; assay type: ADME, organism-based; settings: in vivo, 1 h; method in brief: as §1
Heart [22] = assay: Biodistribution in ICR mouse heart at 370 kBq, iv after 10 mins by gamma counting; assay type: ADME, organism-based; settings: in vivo; method in brief: as §1
Heart [23] = assay: Biodistribution in ICR mouse heart at 370 kBq, iv after 60 mins by gamma counting; assay type: ADME, organism-based; settings: in vivo, 1 h; method in brief: as §1
Brain [24] = assay: Biodistribution in ICR mouse brain at 370 kBq, iv after 2 mins by gamma counting; assay type: ADME, organism-based; settings: in vivo; method in brief: as §1
Spleen [25] = assay: Biodistribution in ICR mouse spleen at 370 kBq, iv after 60 mins by gamma counting; assay type: ADME, organism-based; settings: in vivo, 1 h; method in brief: as §1
Intestine [26] = assay: Biodistribution in ICR mouse intestine at 370 kBq, iv after 10 mins by gamma counting; assay type: ADME, organism-based; settings: in vivo; method in brief: as §1
Blood [27] = assay: Biodistribution in ICR mouse blood at 370 kBq, iv after 2 mins by gamma counting; assay type: ADME, organism-based; settings: in vivo; method in brief: as §1
[28] = Lipophilicity, log D of the compound; assay type: physicochemical; settings: octanol/water
Method in brief: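 18F tracer (740 kBq) in 3 g n-octanol plus 3 g PBS (0.05 M, pH 7.4). Vortexed 3 min at room temperature, centrifuged 5 min at 3000 rpm; weighed samples from octanol and buffer layers counted.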

Spleen [29] = assay: Biodistribution in ICR mouse spleen at 370 kBq, iv after 30 mins by gamma counting; assay type: ADME, organism-based; settings: in vivo, 0.5 h; method in brief: as §1
Bone [30] = assay: Biodistribution in ICR mouse bone at 370 kBq, iv after 10 mins by gamma counting; assay type: ADME, organism-based, Bone element; settings: in vivo; method in brief: as §1
Lung [31] = assay: Biodistribution in ICR mouse lung at 370 kBq, iv after 30 mins by gamma counting; assay type: ADME, organism-based; settings: in vivo, 0.5 h; method in brief: as §1
Kidney [32] = assay: Biodistribution in ICR mouse kidney at 370 kBq, iv after 60 mins by gamma counting; assay type: ADME, organism-based; settings: in vivo, 1 h; method in brief: as §1
Lung [33] = assay: Biodistribution in ICR mouse lung at 370 kBq, iv after 10 mins by gamma counting; assay type: ADME, organism-based; settings: in vivo; method in brief: as §1
Lung [34] = assay: Biodistribution in ICR mouse lung at 370 kBq, iv after 2 mins by gamma counting; assay type: ADME, organism-based; settings: in vivo; method in brief: as §1
Liver [35] = assay: Biodistribution in ICR mouse liver at 370 kBq, iv after 30 mins by gamma counting; assay type: ADME, organism-based; settings: in vivo, 0.5 h; method in brief: as §1
Bone [36] = assay: Biodistribution in ICR mouse bone at 370 kBq, iv after 30 mins by gamma counting; assay type: ADME, organism-based, Bone element; settings: in vivo, 0.5 h; method in brief: as §1
Stomach [37] = assay: Biodistribution in ICR mouse stomach at 370 kBq, iv after 10 mins by gamma counting; assay type: ADME, organism-based; settings: in vivo; method in brief: as §1
Kidney [38] = assay: Biodistribution in ICR mouse kidney at 370 kBq, iv after 30 mins by gamma counting; assay type: ADME, organism-based; settings: in vivo, 0.5 h; method in brief: as §1
Blood [39] = assay: Biodistribution in ICR mouse blood at 370 kBq, iv after 30 mins by gamma counting; assay type: ADME, organism-based; settings: in vivo, 0.5 h; method in brief: as §1
Bone [40] = assay: Biodistribution in ICR mouse bone at 370 kBq, iv after 2 mins by gamma counting; assay type: ADME, organism-based, Bone element; settings: in vivo; method in brief: as §1
Liver [41] = assay: Biodistribution in ICR mouse liver at 370 kBq, iv after 60 mins by gamma counting; assay type: ADME, organism-based; settings: in vivo, 1 h; method in brief: as §1
Bone [42] = assay: Biodistribution in ICR mouse bone at 370 kBq, iv after 60 mins by gamma counting; assay type: ADME, organism-based, Bone element; settings: in vivo, 1 h; method in brief: as §1

## CNc1ccc2nc(-c3ccc(OCC[18F])cc3)cnc2c1
Brain [1]
  Drug uptake: 3.17 % ID/g
Spleen [2]
  Drug uptake: 3.87 % ID/g
Brain [3]
  Drug uptake: 3.45 % ID/g
Stomach [4]
  Drug uptake: 1.84 %ID
Liver [5]
  Drug uptake: 9.5 % ID/g
Stomach [6]
  Drug uptake: 1.81 %ID
Intestine [7]
  Drug uptake: 9.63 %ID
Heart [8]
  Drug uptake: 6.08 % ID/g
Heart [9]
  Drug uptake: 4.28 % ID/g
Kidney [10]
  Drug uptake: 5.96 % ID/g
Blood [11]
  Drug uptake: 4.68 % ID/g
Stomach [12]
  Drug uptake: 2.5 %ID
Blood [13]
  Drug uptake: 5.24 % ID/g
Intestine [14]
  Drug uptake: 17.15 %ID
Brain [15]
  Drug uptake: 5.07 % ID/g
Brain [16]
  Ratio: 2.58
Spleen [17]
  Drug uptake: 4.71 % ID/g
Kidney [18]
  Drug uptake: 9.37 % ID/g
Liver [19]
  Drug uptake: 7.8 % ID/g
Lung [20]
  Drug uptake: 3.77 % ID/g
Intestine [21]
  Drug uptake: 18.75 %ID
Heart [22]
  Drug uptake: 4.27 % ID/g
Heart [23]
  Drug uptake: 4.24 % ID/g
Brain [24]
  Drug uptake: 8.17 % ID/g
Spleen [25]
  Drug uptake: 3.04 % ID/g
Intestine [26]
  Drug uptake: 12.87 %ID
Blood [27]
  Drug uptake: 4.93 % ID/g
[28]
  logD: 3.14
Spleen [29]
  Drug uptake: 3.35 % ID/g
Bone [30]
  Drug uptake: 2.84 % ID/g
Lung [31]
  Drug uptake: 3.78 % ID/g
Kidney [32]
  Drug uptake: 3.79 % ID/g
Lung [33]
  Drug uptake: 4.36 % ID/g
Lung [34]
  Drug uptake: 6.38 % ID/g
Liver [35]
  Drug uptake: 5.37 % ID/g
Bone [36]
  Drug uptake: 5.73 % ID/g
Stomach [37]
  Drug uptake: 2.55 %ID
Kidney [38]
  Drug uptake: 4.25 % ID/g
Blood [39]
  Drug uptake: 5.09 % ID/g
Bone [40]
  Drug uptake: 2.46 % ID/g
Liver [41]
  Drug uptake: 5 % ID/g
Bone [42]
  Drug uptake: 6.2 % ID/g

## CNc1ccc2nc(-c3ccc(OCCOCCOCC[18F])cc3)cnc2c1
Brain [1]
  Drug uptake: 0.64 % ID/g
Spleen [2]
  Drug uptake: 1.65 % ID/g
Brain [3]
  Drug uptake: 0.83 % ID/g
Stomach [4]
  Drug uptake: 3.21 %ID
Liver [5]
  Drug uptake: 14.18 % ID/g
Stomach [6]
  Drug uptake: 1.55 %ID
Intestine [7]
  Drug uptake: 6.06 %ID
Heart [8]
  Drug uptake: 3.21 % ID/g
Heart [9]
  Drug uptake: 1.19 % ID/g
Kidney [10]
  Drug uptake: 3.91 % ID/g
Blood [11]
  Drug uptake: 3.32 % ID/g
Stomach [12]
  Drug uptake: 6.53 %ID
Blood [13]
  Drug uptake: 1.54 % ID/g
Intestine [14]
  Drug uptake: 32.83 %ID
Brain [15]
  Drug uptake: 1.44 % ID/g
Brain [16]
  Ratio: 3.89
Spleen [17]
  Drug uptake: 2.07 % ID/g
Kidney [18]
  Drug uptake: 5.52 % ID/g
Liver [19]
  Drug uptake: 14.09 % ID/g
Lung [20]
  Drug uptake: 1.15 % ID/g
Intestine [21]
  Drug uptake: 39.02 %ID
Heart [22]
  Drug uptake: 1.76 % ID/g
Heart [23]
  Drug uptake: 1.03 % ID/g
Brain [24]
  Drug uptake: 2.49 % ID/g
Spleen [25]
  Drug uptake: 0.94 % ID/g
Intestine [26]
  Drug uptake: 12.26 %ID
Blood [27]
  Drug uptake: 5.51 % ID/g
[28]
  logD: 2.79
Spleen [29]
  Drug uptake: 1.21 % ID/g
Bone [30]
  Drug uptake: 1 % ID/g
Lung [31]
  Drug uptake: 1.76 % ID/g
Kidney [32]
  Drug uptake: 1.65 % ID/g
Lung [33]
  Drug uptake: 2.4 % ID/g
Lung [34]
  Drug uptake: 4.07 % ID/g
Liver [35]
  Drug uptake: 7.9 % ID/g
Bone [36]
  Drug uptake: 1.12 % ID/g
Stomach [37]
  Drug uptake: 2.81 %ID
Kidney [38]
  Drug uptake: 3.27 % ID/g
Blood [39]
  Drug uptake: 2.38 % ID/g
Bone [40]
  Drug uptake: 1.49 % ID/g
Liver [41]
  Drug uptake: 4.89 % ID/g
Bone [42]
  Drug uptake: 1.78 % ID/g
